Source: the EternaBench riboswitch data

Test system: MS2 coat protein
Assay: apparent Kd, MS2 coat protein; higher = weaker binding; RNA-MaP array; tryptophan 2.4 mM where present
In short: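 Designs on Illumina sequencing-chip clusters, transcribed by stalled E. coli RNA polymerase, were exposed to SNAP-549-labelled MS2 coat protein in doubling steps from 0.7 or 1.5 nM up to 3 µM, without and then with constant ligand. The buffer held 100 mM Tris-HCl pH 7.5, 80 mM KCl, 4 mM MgCl2, BSA, DTT, yeast tRNA and Tween-20. Apparent Kd values are medians of filtered per-cluster binding-curve fits to green signal normalised to red-channel RNA signal and control-cluster median Fmax.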

[1] = designed as: OFF switch for tryptophan, no ligand
[2] = ligand present: tryptophan, designed as: OFF switch for tryptophan
[3] = designed as: ON switch for tryptophan, no ligand
[4] = ligand present: tryptophan, designed as: ON switch for tryptophan

Sequence | apparent Kd [1] [nM] | apparent Kd [2] [nM] | apparent Kd [3] [nM] | apparent Kd [4] [nM]
AGAUGAGUCACGGCCGCCACUCUUAUCAGGAUCACCCAUGGUUGACAUGAGGAUCACCCAUGUAUGAGGACCGGGUGAUGAGCAU | 12.2 | 15.6 | – | –
AGAGCAUUGACGGCCGCCACUCGUGUCACAUGAGGAUCACCCAUGUGACGGGUGAUCGCCCGGUUGAGGACCGGGUCAAUGCUCA | – | – | 9.69 | 11.4
ACGUUUUAGUCGGCCGCCACUGAUCUCAUGUUCAACAUGAGGAUCACCCAUGUACCUUUUUUUAUCAGGACCGGGACGUAAUAGA | – | – | 329 | 62.3
CGAGUGCUGUCGGCCGCCACUGCACAUGAGGAUCACCCAUGUAAAAGCUGGCUGUGACUGGUGUUCAGGACCGGGACAGGGUCUU | 10.7 | 25.4 | – | –
AUAUAUACAUGAGGAUCACCCAUGUUAUUUCGAGGACCGGUACGGCCGCCACUCGAUAGAGUAGAAGUAACAUUUGUUAGAUGUA | – | – | 19.7 | 13.9
ACAUGAGGAUCACCCAUGUCAUGAGGUUCACGAGGACCGGUACGGCCGCCACUCGACAUGAGGGUCACCCGUGAACGGAACACCC | – | – | 14.8 | 20
AACGUCUUGUCGGCCGCCACUGUAUGGUGCGUGACAUGAAACAUGAGGAUCACCCAUGUAGCAUGCAGGACCGGGACAGUGCCAA | 9.84 | 17.8 | – | –
AUGCAGAACACGGCCGCCACUCCAUGUAUACAUGAGGAUCACCCAUGUAAUUUGUAUUUUUUAUAGAGGACCGGGUGAAAUGCAA | – | – | 33.5 | 18.2
AAAACAUGAGGAUCACCCAUGUACAUGGGUCGAGGACCGGUACGGCCGCCACUCGCCGCCCGCCCGCCCGCCACCUCUCCCGCCC | – | – | 69.9 | 66.2
